Measurements from ChEMBL document CHEMBL1759840, “2,3-Substituted quinoxalin-6-amine analogs as antiproliferatives: a structure-activity relationship study” (2011).
The source made the active and inactive calls. The rule behind the calls is not given here.

Experiments:
Assay type in all cases: functional
[1] = test system: A549; assay: Growth inhibition of human A549 cells at 20 uM after 72 hrs by alamar blue assay; conditions: for inhibition of growth at 20 µM: A549, 72 h, read-out: GI
Summary of the method: (§1)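 Single-concentration screen at 20 μM with 72 h exposure across a panel of cancer lines: lung A549, pancreatic AsPC1, colon HT29, breast MDA-MB-231, prostate PC3, ovarian SKOV3 and bone U2OS. Growth inhibition read after 72 h.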

[2] = test system: ASPC1; assay: Growth inhibition of human AsPC1 cells at 20 uM after 72 hrs by alamar blue assay; conditions: for inhibition of growth at 20 µM: ASPC1, 72 h, read-out: GI; summary of the method: as §1
[3] = test system: HT-29; assay: Growth inhibition of human HT-29 cells at 20 uM after 72 hrs by alamar blue assay; conditions: for inhibition of growth at 20 µM: HT-29, 72 h, read-out: GI; summary of the method: as §1
[4] = test system: MDA-MB-231; assay: Growth inhibition of human MDA-MB-231 cells at 20 uM after 72 hrs by alamar blue assay; conditions: for inhibition of growth at 20 µM: MDA-MB-231, 72 h, read-out: GI; summary of the method: as §1
[5] = test system: PC-3; assay: Growth inhibition of human PC3 cells at 20 uM after 72 hrs by alamar blue assay; conditions: for inhibition of growth at 20 µM: PC-3, 72 h, read-out: GI; summary of the method: as §1
[6] = test system: SK-OV-3; assay: Growth inhibition of human SKOV3 cells at 20 uM after 72 hrs by alamar blue assay; conditions: for inhibition of growth at 20 µM: SK-OV-3, 72 h, read-out: GI; summary of the method: as §1
[7] = test system: U2OS; assay: Growth inhibition of human U2OS cells at 20 uM after 72 hrs by alamar blue assay; conditions: for inhibition of growth at 20 µM: read-out: GI; summary of the method: as §1

Row | SMILES | growth inhibition (GI) [1] | growth inhibition (GI) [2] | growth inhibition (GI) [3] | growth inhibition (GI) [4] | growth inhibition (GI) [5] | growth inhibition (GI) [6] | growth inhibition (GI) [7] | inhibition of growth at 20 µM [1] [%] | inhibition of growth at 20 µM [2] [%] | inhibition of growth at 20 µM [3] [%] | inhibition of growth at 20 µM [4] [%] | inhibition of growth at 20 µM [5] [%] | inhibition of growth at 20 µM [6] [%] | inhibition of growth at 20 µM [7] [%]
1 | S=C(Nc1ccccc1)Nc1ccc2nc(-c3ccccc3)c(-c3ccccc3)nc2c1 | inactive | inactive | inactive | inactive | inactive | inactive | inactive |  |  |  |  |  |  | 
2 | Cc1nc2ccc(NC(=O)N3CCCC3)cc2nc1C | inactive | inactive | inactive | inactive | inactive | inactive | inactive |  |  |  |  |  |  | 
3 | O=C(Nc1ccccc1)Nc1ccc2nc(-c3cccs3)c(-c3cccs3)nc2c1 | inactive | inactive | inactive | inactive | inactive | inactive | inactive |  |  |  |  |  |  | 
4 | CC(=O)Nc1ccc2nc(C)c(C)nc2c1 |  |  |  |  |  |  |  | 23.4 | 26.2 | 31.7 | 25.7 | 21.8 | 4 | 31.4
5 | O=[N+]([O-])c1ccc(NC(=S)Nc2ccc3nc(-c4cccs4)c(-c4cccs4)nc3c2)cc1 | inactive | inactive |  |  |  | inactive |  |  |  | 23.9 | 53.3 | 19.5 |  | 50.6
6 | CC(=O)Nc1ccc2nc(-c3ccco3)c(-c3ccco3)nc2c1 |  | inactive |  |  |  |  | inactive | 57.8 |  | 7.6 | 20.3 | 57.7 | 9 | 
7 | O=C(Nc1ccc(-c2ccccc2)cc1)Nc1ccc2nc(-c3ccco3)c(-c3ccco3)nc2c1 |  | inactive |  |  |  | inactive |  | 13.8 |  | 72.4 | 50.2 | 88.5 |  | 46.9
8 | O=[N+]([O-])c1ccc(NC(=S)Nc2ccc3nc(-c4ccccc4)c(-c4ccccc4)nc3c2)cc1 |  |  |  |  |  |  |  | 16.6 | 55.5 | 81.2 | 72.6 | 81 | 55.8 | 76.1
9 | O=C(Nc1ccccc1)Nc1ccc2nc(-c3ccco3)c(-c3ccco3)nc2c1 |  |  |  |  |  |  |  | 54.6 | 9.6 | 52.1 | 31.3 | 70.6 | 24.7 | 59.6
10 | Cc1ccc(S(=O)(=O)Nc2ccc3nc(-c4ccccc4)c(-c4ccccc4)nc3c2)cc1 | inactive | inactive | inactive | inactive | inactive | inactive | inactive |  |  |  |  |  |  | 
11 | O=C(Nc1ccccc1)Nc1ccc2nc(-c3ccccc3)c(-c3ccccc3)nc2c1 | inactive | inactive | inactive | inactive | inactive | inactive | inactive |  |  |  |  |  |  | 
12 | S=C(Nc1ccccc1)Nc1ccc2nc(-c3ccco3)c(-c3ccco3)nc2c1 |  | inactive |  |  |  | inactive |  | 18 |  | 26.1 | 19.1 | 56.8 |  | 21.4
13 | O=C(Nc1ccc2nc(-c3ccco3)c(-c3ccco3)nc2c1)N1CCCC1 |  |  |  |  |  |  |  | 23.3 | 11.6 | 16.7 | 18.2 | 53.1 | 16.9 | 46.5
14 | O=C(Nc1ccc2nc(-c3ccco3)c(-c3ccco3)nc2c1)N1CCOCC1 |  | inactive |  |  |  | inactive | inactive | 39.7 |  | 19.4 | 10.9 | 48.9 |  | 
15 | Cc1nc2ccc(NC(=O)NN3CCC(Cc4ccccc4)CC3)cc2nc1C |  | inactive |  |  |  |  |  | 40.3 |  | 16.3 | 12.4 | 30.6 | 8.9 | 33.5
16 | S=C(Nc1ccccc1)Nc1ccc2nc(-c3cccs3)c(-c3cccs3)nc2c1 | inactive | inactive | inactive | inactive | inactive | inactive | inactive |  |  |  |  |  |  | 
17 | O=C(Nc1ccc(F)cc1)Nc1ccc2nc(-c3ccco3)c(-c3ccco3)nc2c1 |  |  |  |  |  | inactive |  | > 100 | > 100 | 74.2 | 38.4 | 90.7 |  | 55.6
18 | Cc1ccc(S(=O)(=O)N(c2ccc3nc(-c4ccco4)c(-c4ccco4)nc3c2)S(=O)(=O)c2ccc(C)cc2)cc1 | inactive | inactive | inactive | inactive | inactive | inactive | inactive |  |  |  |  |  |  | 
19 | O=C(Nc1ccc(Cl)cc1)Nc1ccc2nc(-c3ccco3)c(-c3ccco3)nc2c1 |  |  |  |  |  |  |  | 99.2 | 81.1 | 86.3 | 92.5 | 86.4 | 55.8 | 87.4
20 | CC(=O)Nc1ccc2nc(-c3ccccc3)c(-c3ccccc3)nc2c1 | inactive | inactive | inactive | inactive | inactive | inactive | inactive |  |  |  |  |  |  | 
21 | Cc1ccc(S(=O)(=O)N(c2ccc3nc(-c4cccs4)c(-c4cccs4)nc3c2)S(=O)(=O)c2ccc(C)cc2)cc1 | inactive | inactive | inactive | inactive | inactive | inactive | inactive |  |  |  |  |  |  | 
22 | Cc1nc2ccc(NC(=O)N3CCCCC3)cc2nc1C | inactive | inactive | inactive | inactive | inactive | inactive | inactive |  |  |  |  |  |  | 
